Assay results from ChEMBL document CHEMBL2417409 (Eur J Med Chem, 2013).

Legend:
[1] = target: Sucrase-isomaltase, intestinal (Rattus norvegicus) (UniProt P23739); experiment: Inhibition of rat intestine sucrase using sucrose as substrate at 10 mg/ml incubated for 10 mins prior to substrate addition measured after 40 mins by glucose oxidase colorimetric method
[2] = target: T1, Sucrase-isomaltase, intestinal (Rattus norvegicus, UniProt P23739); experiment: Inhibition of rat intestine sucrase using sucrose as substrate incubated for 10 mins prior to substrate addition measured after 40 mins by glucose oxidase colorimetric method
T1 sequence (P23739 1-1013 limits assumed): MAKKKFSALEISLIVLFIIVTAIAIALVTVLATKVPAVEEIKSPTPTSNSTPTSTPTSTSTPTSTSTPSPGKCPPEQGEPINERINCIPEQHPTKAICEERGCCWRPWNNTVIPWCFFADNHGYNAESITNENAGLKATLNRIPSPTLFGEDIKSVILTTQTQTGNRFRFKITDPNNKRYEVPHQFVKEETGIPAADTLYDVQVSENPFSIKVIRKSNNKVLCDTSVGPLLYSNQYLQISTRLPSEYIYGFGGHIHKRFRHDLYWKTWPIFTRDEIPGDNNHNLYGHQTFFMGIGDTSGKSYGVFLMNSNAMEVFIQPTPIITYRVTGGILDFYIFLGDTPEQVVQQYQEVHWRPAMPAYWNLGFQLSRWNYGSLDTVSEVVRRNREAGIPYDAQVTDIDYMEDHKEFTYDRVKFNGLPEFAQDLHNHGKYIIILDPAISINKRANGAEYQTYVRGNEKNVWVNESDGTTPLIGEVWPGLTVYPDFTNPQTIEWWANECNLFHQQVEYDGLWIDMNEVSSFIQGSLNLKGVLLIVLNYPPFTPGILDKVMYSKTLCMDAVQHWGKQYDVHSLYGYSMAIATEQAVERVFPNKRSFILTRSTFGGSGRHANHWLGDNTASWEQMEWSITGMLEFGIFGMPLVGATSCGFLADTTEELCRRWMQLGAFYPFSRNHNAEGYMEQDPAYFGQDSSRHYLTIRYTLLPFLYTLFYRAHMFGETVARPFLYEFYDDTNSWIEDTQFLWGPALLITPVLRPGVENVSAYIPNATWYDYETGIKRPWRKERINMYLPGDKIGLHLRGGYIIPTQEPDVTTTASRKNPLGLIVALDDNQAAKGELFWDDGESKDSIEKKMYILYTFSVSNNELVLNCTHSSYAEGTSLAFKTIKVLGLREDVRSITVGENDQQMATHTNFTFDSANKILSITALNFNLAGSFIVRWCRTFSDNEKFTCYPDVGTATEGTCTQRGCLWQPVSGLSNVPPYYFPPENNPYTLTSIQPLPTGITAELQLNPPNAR
T1 sequence (P23739 1014-1841 limits assumed): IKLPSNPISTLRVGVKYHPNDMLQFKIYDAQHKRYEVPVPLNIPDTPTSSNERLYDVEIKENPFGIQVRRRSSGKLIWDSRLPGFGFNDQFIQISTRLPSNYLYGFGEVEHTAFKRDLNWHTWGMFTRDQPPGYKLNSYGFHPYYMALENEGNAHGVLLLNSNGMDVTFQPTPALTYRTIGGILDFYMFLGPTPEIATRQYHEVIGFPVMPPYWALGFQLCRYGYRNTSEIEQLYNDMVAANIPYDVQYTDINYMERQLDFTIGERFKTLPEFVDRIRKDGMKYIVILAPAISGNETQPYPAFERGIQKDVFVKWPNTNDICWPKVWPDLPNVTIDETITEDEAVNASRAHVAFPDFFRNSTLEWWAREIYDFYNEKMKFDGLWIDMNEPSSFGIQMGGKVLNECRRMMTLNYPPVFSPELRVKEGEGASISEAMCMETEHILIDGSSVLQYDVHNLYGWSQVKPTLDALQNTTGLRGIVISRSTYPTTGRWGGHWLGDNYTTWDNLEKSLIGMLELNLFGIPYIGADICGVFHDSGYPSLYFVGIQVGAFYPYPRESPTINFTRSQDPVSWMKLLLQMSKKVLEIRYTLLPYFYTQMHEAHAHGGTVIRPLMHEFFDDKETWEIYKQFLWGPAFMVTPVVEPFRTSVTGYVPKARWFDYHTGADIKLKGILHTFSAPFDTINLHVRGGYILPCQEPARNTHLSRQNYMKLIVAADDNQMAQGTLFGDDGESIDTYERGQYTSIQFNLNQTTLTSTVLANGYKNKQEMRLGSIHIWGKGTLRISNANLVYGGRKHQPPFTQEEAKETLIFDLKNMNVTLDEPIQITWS
How it was run: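 Crude enzyme from centrifuged (12,000 g, 30 min) intestinal supernatant containing both maltase and sucrase. Test compound (1 mg/mL stock, DMSO) preincubated with enzyme at 37 C for 10 min. Substrate in 0.1 M phosphate buffer pH 6.9 (maltose 0.58 mM or sucrose 20 mM) added, then 40 min at 37 C. Quenched at 80 C for 15 min. Released glucose measured by glucose oxidase kit.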

[3] = test system: Radical scavenging activity; experiment: Antioxidant activity assessed as DPPH radical scavenging activity after 15 mins by spectrophotometry; type: functional
How it was run: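 Sample (10 µL at 0.1, 1.0 or 10.0 mg/mL) mixed with 0.1 mM DPPH in methanol (150 µL), kept in the dark at room temperature on a shaker for 15 min. Absorbance read at 517 nm. Percentage scavenging = [(A0 − A1)/A0] × 100, with A0 and A1 the absorbance without and with sample.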

Saccharomyces cerevisiae = experiment: Inhibition of yeast type 1 alpha-glucosidase using PNPG as substrate at 10 mg/ml incubated for 10 mins prior to substrate addition measured after 20 mins by spectrophotometry
[4] = test system: Maltase-glucoamylase, intestinal (Rattus norvegicus); experiment: Inhibition of rat intestine maltase using maltose as substrate at 10 mg/ml incubated for 10 mins prior to substrate addition measured after 40 mins by glucose oxidase colorimetric method
[5] = test system: Radical scavenging activity; experiment: Antioxidant activity assessed as DPPH radical scavenging activity at 10 mg/ml after 15 mins by spectrophotometry; type: functional
How it was run: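 Sample (10 µL at 0.1, 1.0 or 10.0 mg/mL) mixed with 0.1 mM DPPH in methanol (150 µL), kept in the dark at room temperature on a shaker for 15 min. Percentage scavenging = [(A0 − A1)/A0] × 100, with A0 and A1 the absorbance without and with sample.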

[6] = target: T1, Sucrase-isomaltase, intestinal; experiment: Non-competitive inhibition of rat intestine sucrase using sucrose as substrate by Lineweaver-Burk plot analysis
How it was run: (§1)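 Same maltase/sucrase reactions, with activity held at 0.45 (maltase) and 0.09 (sucrase) U/mg protein. Inhibitor 0 to 20.4 mM against substrate 1.0 to 20.0 mM. Vmax and Km obtained from Lineweaver–Burk intercepts and slopes. Ki (EI) from a secondary plot of slope versus inhibitor concentration; Ki′ (ESI) from a secondary plot of intercept versus inhibitor concentration.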

[7] = target: T1, Sucrase-isomaltase, intestinal; experiment: Competitive inhibition of rat intestine sucrase using sucrose as substrate by Lineweaver-Burk plot analysis; how it was run: as §1
[8] = Inhibition of yeast type 1 alpha-glucosidase using PNPG as substrate incubated for 10 mins prior to substrate addition measured after 20 mins by spectrophotometry; parameters: species or system Saccharomyces cerevisiae

Chain of Sucrase-isomaltase, intestinal (Rattus norvegicus) (P23739 1-1013 limits assumed): as the sequence (P23739 1-1013 limits assumed) above
Chain of Sucrase-isomaltase, intestinal (Rattus norvegicus) (P23739 1014-1841 limits assumed): as the sequence (P23739 1014-1841 limits assumed) above

| inhibition [1] [%] | IC50 [2] [µM] | inhibition (Saccharomyces cerevisiae) [%] | Structure (SMILES) | inhibition [5] [%] | further results |
| --- | --- | --- | --- | --- | --- |
| < 30 |  |  | COc1ccc(/C=C/C(=O)O[C@@H]2C[C@@H](O)[C@H](O)[C@@H](O)[C@H]2O)cc1OC |  |  |
|  | 87.4 | < 30 | O=C(O)/C=C/c1ccc(O)c(O)c1 [CAFFEIC ACID] |  | IC50 [3]: 150 µM |
| < 30 |  | < 30 | COc1ccc(/C=C/C(=O)O[C@@H]2C[C@@H](O)[C@H](O)[C@@H](O)[C@H]2O)cc1 | < 50 | inhibition [4]: < 30% |
|  | 171 | < 30 | COc1cc(/C=C/C(=O)O[C@H]2C[C@@H](O)[C@H](O)[C@@H](O)[C@H]2O)ccc1O | < 50 |  |
|  |  |  | COc1ccc(O)c(C(C)(C)C)c1.COc1ccc(O)cc1C(C)(C)C [BUTYLATED HYDROXYANISOLE] |  | IC50 [3]: 0.1 µM |
| < 30 |  |  | COc1cccc(/C=C/C(=O)O[C@@H]2C[C@@H](O)[C@H](O)[C@@H](O)[C@H]2O)c1 |  |  |
|  | 67.2 | < 30 | COc1cc(/C=C/C(=O)O[C@@H]2C[C@@H](O)[C@H](O)[C@@H](O)[C@H]2O)ccc1O | < 50 |  |
| < 30 |  | < 30 | COc1ccc(/C=C/C(=O)O[C@H]2C[C@@H](O)[C@H](O)[C@@H](O)[C@H]2O)cc1 | < 50 | inhibition [4]: < 30% |
| < 30 |  | < 30 | COc1cc(/C=C/C(=O)O[C@@H]2C[C@@H](O)[C@H](O)[C@@H](O)[C@H]2O)cc(OC)c1OC | < 50 | inhibition [4]: < 30% |
| < 30 |  |  | COc1ccccc1/C=C/C(=O)O[C@@H]1C[C@@H](O)[C@H](O)[C@@H](O)[C@H]1O |  |  |
| < 30 |  |  | COc1ccccc1/C=C/C(=O)O[C@H]1C[C@@H](O)[C@H](O)[C@@H](O)[C@H]1O |  |  |
|  | 43.6 | < 30 | O=C(/C=C/c1ccc(O)c(O)c1)O[C@@H]1C[C@@H](O)[C@H](O)[C@@H](O)[C@H]1O |  | IC50 [3]: 110 µM; Ki [6]: 47.5 µM; Ki [7]: 22.4 µM |
|  | 805 | < 30 | COc1ccc(/C=C/C(=O)O[C@H]2C[C@@H](O)[C@H](O)[C@@H](O)[C@H]2O)cc1O | < 50 |  |
|  |  |  | C[C@H]1O[C@H](O[C@H]2[C@H](O)[C@@H](O)[C@@H](O[C@H]3[C@H](O)[C@@H](O)C(O)O[C@@H]3CO)O[C@@H]2CO)[C@H](O)[C@@H](O)[C@@H]1N[C@H]1C=C(CO)[C@@H](O)[C@H](O)[C@H]1O (stereo partly drawn) [ACARBOSE] |  | IC50 [8]: 404 µM |
|  | 954 | < 30 | O=C(/C=C/c1ccc(O)c(O)c1)O[C@H]1C[C@@H](O)[C@H](O)[C@@H](O)[C@H]1O | < 50 |  |
| < 30 |  |  | COc1ccc(/C=C/C(=O)O[C@H]2C[C@@H](O)[C@H](O)[C@@H](O)[C@H]2O)cc1OC |  |  |
| < 30 |  |  | COc1cccc(/C=C/C(=O)O[C@H]2C[C@@H](O)[C@H](O)[C@@H](O)[C@H]2O)c1 |  |  |
|  | 53 | < 30 | COc1ccc(/C=C/C(=O)O[C@@H]2C[C@@H](O)[C@H](O)[C@@H](O)[C@H]2O)cc1O | < 50 |  |
